Data from ChEMBL document CHEMBL2346506, “Cytotoxicity and modulation of cancer-related signaling by (Z)- and (E)-3,4,3',5'-tetramethoxystilbene isolated from Eugenia rigida” (J Nat Prod, 2013).
Calls of active or inactive are those of the source. No cut-off for these calls is given here.

Legend:
SK-MEL = assay: Cytotoxicity against human SK-MEL cells assessed as growth inhibition measured after 48 hrs by Neutral Red dye assay
[1] = Inhibition of Ets signaling pathway in human HeLa cells assessed as measured as lowest concentration required 50 to 60 % inhibition of PMA induced luciferase treated 30 mins before induction; format: cell-based
Method in brief: (§1)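 Reporter assay in cells transfected with pathway luciferase plasmids. Cells plated at 0.015 × 10⁶ per well in 10% FBS, switched after 24 h to DMEM with 1% FBS, then transfected. 24 h after transfection, compound (final 40, 60, 80 or 100 μM) was added, followed 30 min later by inducer (IL-6, TGF-β, wnt3a or PMA). Luciferase was read 4 or 6 h after induction (6 h for Notch, Wnt, Hedgehog). Value is the IC50 or the lowest concentration giving maximal 50–60% inhibition; two independent experiments.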

HeLa [2] = assay: Inhibition of Stat3 signaling pathway in human HeLa cells assessed as measured as lowest concentration required 50 to 60 % inhibition of IL-6 induced luciferase treated 30 mins before induction; format: functional
Method in brief: as §1

[3] = target: Myc proto-oncogene protein (Homo sapiens) (UniProt P01106); assay: Inhibition of Myc signaling pathway in human HeLa cells assessed as measured as lowest concentration required 50 to 60 % inhibition of PMA induced luciferase treated 30 mins before induction; format: cell-based
Method in brief: as §1

[4] = Inhibition of Notch signaling pathway in human HeLa cells assessed as inhibition of PMA induced luciferase treated 30 mins before induction; format: cell-based
Method in brief: as §1

LLC-PK1 = assay: Cytotoxicity against pig LLC-PK1 cells assessed as growth inhibition measured after 48 hrs by Neutral Red dye assay; settings: Sus scrofa, LLC-PK1, 48 h
[5] = Inhibition of AP1 signaling pathway in human HeLa cells assessed as measured as lowest concentration required 50 to 60 % inhibition of PMA induced luciferase treated 30 mins before induction; format: cell-based
Method in brief: as §1

[6] = Inhibition of Notch signaling pathway in human HeLa cells assessed as measured as lowest concentration required 50 to 60 % inhibition of PMA induced luciferase treated 30 mins before induction; format: cell-based
Method in brief: as §1

HeLa [7] = assay: Inhibition of smad3/4 signaling pathway in human HeLa cells assessed as measured as lowest concentration required 50 to 60 % inhibition of TGF-beta induced luciferase treated 30 mins before induction; format: functional
Method in brief: as §1

[8] = Inhibition of Wnt signaling pathway in human HeLa cells assessed as measured as lowest concentration required 50 to 60 % inhibition of Wnt3a induced luciferase treated 30 mins before induction; format: cell-based
Method in brief: as §1

[9] = Inhibition of NFkappaB signaling pathway in human HeLa cells assessed as inhibition of PMA induced luciferase treated 30 mins before induction; format: cell-based
Method in brief: as §1

[10] = Inhibition of AP1 signaling pathway in human HeLa cells assessed as inhibition of PMA induced luciferase treated 30 mins before induction; format: cell-based
Method in brief: as §1

[11] = target: T1, Nitric oxide synthase, inducible (Mus musculus) (UniProt P29477); assay: Inhibition of iNOS in LPS-induced mouse RAW264.7 cells assessed as inhibition of […] up to 33.3 uM measured after 24 hrs; format: cell-based
T1 sequence (whole entry): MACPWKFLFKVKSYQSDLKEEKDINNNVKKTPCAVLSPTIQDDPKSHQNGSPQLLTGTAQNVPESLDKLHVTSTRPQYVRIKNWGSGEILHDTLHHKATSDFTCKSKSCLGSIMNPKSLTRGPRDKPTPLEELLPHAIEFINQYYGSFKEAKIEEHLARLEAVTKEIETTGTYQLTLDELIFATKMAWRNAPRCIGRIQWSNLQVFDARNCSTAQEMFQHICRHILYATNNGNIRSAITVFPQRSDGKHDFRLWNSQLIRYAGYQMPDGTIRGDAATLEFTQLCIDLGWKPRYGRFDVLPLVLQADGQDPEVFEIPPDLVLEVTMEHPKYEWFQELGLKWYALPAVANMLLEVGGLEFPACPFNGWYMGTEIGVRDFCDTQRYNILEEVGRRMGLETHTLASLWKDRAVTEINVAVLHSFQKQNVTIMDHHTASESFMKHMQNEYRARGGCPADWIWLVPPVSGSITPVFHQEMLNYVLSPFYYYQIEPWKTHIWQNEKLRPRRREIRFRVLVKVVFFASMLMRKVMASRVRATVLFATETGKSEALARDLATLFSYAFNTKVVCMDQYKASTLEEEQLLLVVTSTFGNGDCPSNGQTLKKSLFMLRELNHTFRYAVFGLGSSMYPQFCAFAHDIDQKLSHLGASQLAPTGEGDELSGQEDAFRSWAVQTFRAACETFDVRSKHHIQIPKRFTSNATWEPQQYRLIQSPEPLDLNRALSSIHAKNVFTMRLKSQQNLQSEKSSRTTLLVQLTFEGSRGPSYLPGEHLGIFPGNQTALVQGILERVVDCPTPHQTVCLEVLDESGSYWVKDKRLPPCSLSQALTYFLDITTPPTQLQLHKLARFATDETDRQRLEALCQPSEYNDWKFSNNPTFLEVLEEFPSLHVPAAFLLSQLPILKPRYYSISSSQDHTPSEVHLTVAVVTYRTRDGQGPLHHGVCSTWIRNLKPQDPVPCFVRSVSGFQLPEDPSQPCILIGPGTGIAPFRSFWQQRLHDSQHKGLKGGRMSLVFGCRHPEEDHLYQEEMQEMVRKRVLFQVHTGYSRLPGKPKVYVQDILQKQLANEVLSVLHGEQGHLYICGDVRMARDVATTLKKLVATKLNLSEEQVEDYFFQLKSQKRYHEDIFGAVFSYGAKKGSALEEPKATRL
Method in brief: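 RAW 264.7 macrophages seeded at 50 000 per well and grown 24 h. Compound added 30 min before LPS (5 μg/mL), then cells incubated a further 24 h. Nitrite in the supernatant measured with Griess reagent relative to vehicle control. Parthenolide served as positive control; cytotoxicity checked in parallel.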

Vero = assay: Cytotoxicity against african green monkey Vero cells assessed as growth inhibition measured after 48 hrs by Neutral Red dye assay; settings: Chlorocebus sabaeus
HL-60 [12] = assay: Cytotoxicity against human HL60 cells assessed as growth inhibition measured after 48 hrs by XTT assay; format: functional, cell-based; settings: HL-60, 48 h
HeLa [13] = assay: Cytotoxicity against human HeLa cells assessed as growth inhibition measured after 48 hrs by Neutral Red dye assay
[14] = Inhibition of E2F signaling pathway in human HeLa cells assessed as inhibition of PMA induced luciferase at 100 uM treated 30 mins before induction; format: cell-based
Method in brief: as §1

[15] = Inhibition of Hedgehog signaling pathway in human HeLa cells assessed as inhibition of PMA induced luciferase at 100 uM treated 30 mins before induction; format: cell-based
Method in brief: as §1

HL-60 [16] = assay: Inhibition of PMA induced ROS generation in human HL60 cells assessed as inhibition of ROA mediated oxidation of DCFH at 100 uM; format: functional, cell-based
Method in brief: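 HL-60 cells (0.8 × 10⁶/mL) in RPMI-1640 with 10% FBS were pretreated 30 min with compound (0.4–100 μM). PMA (100 ng/mL) was then added for 30 min, followed by DCFH-DA (5 μg/mL) for 15 min. DCF fluorescence read at Ex 485 / Em 530 nm and compared with vehicle control. Trolox served as positive control.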

[17] = Inhibition of Wnt signaling pathway in human HeLa cells assessed as inhibition of Wnt3a induced luciferase treated 30 mins before induction; format: cell-based
Method in brief: as §1

[18] = Inhibition of NFkappaB signaling pathway in human HeLa cells assessed as measured as lowest concentration required 50 to 60 % inhibition of PMA induced luciferase treated 30 mins before induction; format: cell-based
Method in brief: as §1

HeLa [19] = assay: Inhibition of Stat3 signaling pathway in human HeLa cells assessed as inhibition of IL-6 induced luciferase treated 30 mins before induction; format: functional, cell-based
Method in brief: as §1

SK-OV-3 [20] = assay: Cytotoxicity against human SKOV3 cells assessed as growth inhibition measured at 100 uM after 48 hrs by […] assay; format: functional, cell-based
HeLa [21] = assay: Inhibition of smad3/4 signaling pathway in human HeLa cells assessed as inhibition of TGF-beta induced luciferase treated 30 mins before induction; format: functional, cell-based
Method in brief: as §1

[22] = target: Forkhead box protein O1 (Homo sapiens) (UniProt Q12778); assay: Inhibition of FoxO signaling pathway in human HeLa cells assessed as inhibition of luciferase at 100 uM […]; format: cell-based
BT-549 = assay: Cytotoxicity against human BT549 cells assessed as growth inhibition measured after 48 hrs by Neutral Red dye assay; settings: BT-549, 48 h
[23] = Inhibition of Ets signaling pathway in human HeLa cells assessed as inhibition of PMA induced luciferase treated 30 mins before induction; format: cell-based
Method in brief: as §1

KB = assay: Cytotoxicity against human KB cells assessed as growth inhibition measured after 48 hrs by Neutral Red dye assay
[24] = Inhibition of NFkappaB signaling pathway in human HeLa cells assessed as inhibition of PMA induced luciferase at 100 uM treated 30 mins before induction; format: cell-based
Method in brief: as §1

[25] = Inhibition of AP1 signaling pathway in human HeLa cells assessed as inhibition of PMA induced luciferase at 100 uM treated 30 mins before induction; format: cell-based
Method in brief: as §1

HeLa [26] = assay: Inhibition of Stat3 signaling pathway in human HeLa cells assessed as inhibition of IL-6 induced luciferase at 100 uM treated 30 mins before induction; format: functional
Method in brief: as §1

[27] = Inhibition of Ets signaling pathway in human HeLa cells assessed as inhibition of PMA induced luciferase at 100 uM treated 30 mins before induction; format: cell-based
Method in brief: as §1

SK-OV-3 [28] = assay: Cytotoxicity against human SKOV3 cells assessed as growth inhibition measured after 48 hrs by Neutral Red dye assay; settings: SK-OV-3, 48 h
[29] = target: Myc proto-oncogene protein (Homo sapiens) (UniProt P01106); assay: Inhibition of Myc signaling pathway in human HeLa cells assessed as inhibition of PMA induced luciferase at 100 uM treated 30 mins before induction; format: cell-based
Method in brief: as §1

[30] = Inhibition of Notch signaling pathway in human HeLa cells assessed as inhibition of PMA induced luciferase at 100 uM treated 30 mins before induction; format: cell-based
Method in brief: as §1

Chain of Myc proto-oncogene protein (Homo sapiens) (P01106 whole entry): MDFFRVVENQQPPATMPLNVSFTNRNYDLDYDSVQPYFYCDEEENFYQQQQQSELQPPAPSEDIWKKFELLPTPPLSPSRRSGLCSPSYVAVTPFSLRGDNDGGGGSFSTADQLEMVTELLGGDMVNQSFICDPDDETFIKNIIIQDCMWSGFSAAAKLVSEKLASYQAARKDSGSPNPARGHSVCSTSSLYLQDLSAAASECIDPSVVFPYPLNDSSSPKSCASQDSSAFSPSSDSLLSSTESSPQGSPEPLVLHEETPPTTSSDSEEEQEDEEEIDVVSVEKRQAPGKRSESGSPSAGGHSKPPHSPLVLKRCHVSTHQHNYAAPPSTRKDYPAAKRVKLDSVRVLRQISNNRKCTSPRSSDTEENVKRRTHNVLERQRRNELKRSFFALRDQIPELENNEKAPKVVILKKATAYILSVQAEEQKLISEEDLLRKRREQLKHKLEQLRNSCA
Chain of Forkhead box protein O1 (Homo sapiens) (Q12778 whole entry): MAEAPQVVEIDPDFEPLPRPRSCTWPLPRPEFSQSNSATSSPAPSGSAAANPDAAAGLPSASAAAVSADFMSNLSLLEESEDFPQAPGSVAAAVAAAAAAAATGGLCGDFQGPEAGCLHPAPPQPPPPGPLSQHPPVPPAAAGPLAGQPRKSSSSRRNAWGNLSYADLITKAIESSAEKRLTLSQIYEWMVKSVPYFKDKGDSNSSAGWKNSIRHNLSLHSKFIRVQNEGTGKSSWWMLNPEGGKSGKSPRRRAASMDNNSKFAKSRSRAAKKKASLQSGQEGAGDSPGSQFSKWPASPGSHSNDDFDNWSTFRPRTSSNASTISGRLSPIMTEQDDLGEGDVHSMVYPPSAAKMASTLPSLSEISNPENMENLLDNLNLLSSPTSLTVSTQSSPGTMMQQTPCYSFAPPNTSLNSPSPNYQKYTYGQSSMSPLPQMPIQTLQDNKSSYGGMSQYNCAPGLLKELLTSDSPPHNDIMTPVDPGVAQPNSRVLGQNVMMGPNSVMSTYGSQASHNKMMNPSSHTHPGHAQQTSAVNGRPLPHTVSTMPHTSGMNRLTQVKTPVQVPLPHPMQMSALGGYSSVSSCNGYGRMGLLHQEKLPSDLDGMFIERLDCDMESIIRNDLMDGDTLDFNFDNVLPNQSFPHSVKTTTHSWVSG

## COc1cc(/C=C\c2ccc(OC)c(OC)c2)cc(OC)c1 [(Z)-3,4,3',5'-TETRAMETHOXYSTILBENE]
SK-MEL
  IC50: 4.3 µM
[1]
  MED: 65 µM
HeLa [2]
  MED: 77 µM
[3]
  MED: 65 µM
[4]
  IC50: 40 µM
LLC-PK1
  IC50: 6 µM
[5]
  MED: 80 µM
[6]
  MED: 40 µM
HeLa [7]
  MED: 55 µM
[8]
  MED: 50 µM
[9]
  IC50: 80 µM
[10]
  IC50: 80 µM
[11]
  inhibition: inactive
Vero
  IC50: > 33.3 µM
HL-60 [12]
  IC50: 4.3 µM
HeLa [13]
  IC50: 3.6 µM
[14]
  inhibition: < 40%
[15]
  inhibition: < 40%
HL-60 [16]
  inhibition: inactive
[17]
  IC50: 40 µM
[18]
  MED: 80 µM
HeLa [19]
  IC50: 50 µM
SK-OV-3 [20]
  growth inhibition (GI): inactive
HeLa [21]
  IC50: 40 µM
[22]
  inhibition: < 40%
BT-549
  IC50: 4 µM
[23]
  IC50: 40 µM
KB
  IC50: 4.3 µM

## COc1ccc(/C=C/c2cc(OC)cc(OC)c2)cc1 [TRISMETHOXYRESVERATROL]
SK-MEL
  IC50: 12.2 µM
LLC-PK1
  IC50: 20 µM
[24]
  inhibition: inactive
[25]
  inhibition: inactive
HeLa [26]
  inhibition: inactive
Vero
  IC50: 26.7 µM
HeLa [13]
  IC50: 13.3 µM
[27]
  inhibition: inactive
[14]
  inhibition: inactive
[15]
  inhibition: inactive
[22]
  inhibition: inactive
SK-OV-3 [28]
  IC50: 55.5 µM
BT-549
  IC50: 15.6 µM
[29]
  inhibition: inactive
[30]
  inhibition: inactive
KB
  IC50: 17.7 µM
